Experimental data gathered from unrelated publications.
Protocols differ between the studies behind these lines. Converted amounts (≈) assume the structure as drawn.

With CC(=O)ON=C1C=CC(=C(C#N)c2ccccc2)C=C1 the MIC was 16 µg/mL (≈ 60.5 µM) (Pichia kudriavzevii; microbial growth, broth dilution; ATCC14243; 48 h).
O=C(Nc1ccc(F)cc1)c1ccc(COC(Cn2ccnc2)c2ccc(Cl)cc2Cl)cc1 (stereo not drawn) gave an MIC80 of 0.06 µg/mL (≈ 0.124 µM) (Pichia kudriavzevii; microbial growth, broth dilution).
OC(Cn1cncn1)(Cn1cncn1)c1ccc(F)cc1F gave an MIC of 0.7 µg/mL (≈ 2.29 µM) (Pichia kudriavzevii; microbial growth, broth dilution; ATCC6258; 48 h).
With O=C(Nc1ccc(Br)cc1)c1ccc(COC(Cn2ccnc2)c2ccc(Cl)cc2Cl)cc1 (stereo not drawn) the MIC80 was 0.06 µg/mL (≈ 0.11 µM) (Pichia kudriavzevii; microbial growth, broth dilution).
For Cc1nnc(-c2ccc3ccn(CC(=O)Nc4ccccc4Cl)c3c2)o1, the EC50 was 431 nM (Plasmodium knowlesi; parasite growth, SYBR Green; 30 h, blood stage).
O=C(Nc1ccc(F)cc1F)c1ccc(COC(Cn2ccnc2)c2ccc(Cl)cc2Cl)cc1 (stereo not drawn) has an MIC80 of 0.03 µg/mL (≈ 0.0597 µM) (Pichia kudriavzevii; microbial growth, broth dilution).
C#CCON=C1C=CC(=C(C#N)c2ccccc2)C=C1 gave an MIC of 32 µg/mL (≈ 123 µM) (Pichia kudriavzevii; microbial growth, broth dilution; ATCC14243; 48 h).
With CC1=C(Cn2ccnn2)C(=O)c2ccccc2C1=O the IC50 was 1050 nM (Schistosoma mansoni; parasite growth; 72 h, larva).
For O=C(Nc1cccc(Br)c1)c1ccc(COC(Cn2ccnc2)c2ccc(Cl)cc2Cl)cc1 (stereo not drawn), the MIC80 was 0.06 µg/mL (≈ 0.11 µM) (Pichia kudriavzevii; microbial growth, broth dilution).
The IC50 of CC1=C(Cc2cn(CCN3CCC(F)(F)CC3)nn2)C(=O)c2ccccc2C1=O is reported as 1600 nM (Schistosoma mansoni; parasite growth; 72 h, larva).
C#CCOC(=O)ON=C1C=CC(=C(C#N)c2ccccc2)C=C1 has an MIC of 16 µg/mL (≈ 52.6 µM) (Pichia kudriavzevii; microbial growth, broth dilution; ATCC14243; 48 h).
CC1=C(Cc2cn(CCN3CCNCC3)nn2)C(=O)c2ccccc2C1=O has an IC50 of 1670 nM (Schistosoma mansoni; parasite growth; 72 h, larva).
With CC(C)c1ccc(/C=C2\N=C(SCC(=O)O)N(c3ccccc3)C2=O)cc1 the MIC was 12 µg/mL (≈ 31.5 µM) (Fusarium solani; microbial growth, broth dilution).
CC1=C(Cn2cc(COC3COC3)nn2)C(=O)c2ccccc2C1=O has an IC50 of 1080 nM (Schistosoma mansoni; parasite growth; 72 h, larva).
CC(=O)N1CCN(c2ccc(OCC3COC(Cn4ccnc4)(c4ccc(Cl)cc4Cl)O3)cc2)CC1 (stereo not drawn) has an MIC of 8 µg/mL (≈ 15.1 µM) (Pichia kudriavzevii; microbial growth, broth dilution; ATCC14243; 48 h).
For O=C(Nc1ccc2ccccc2c1)c1ccc(COC(Cn2ccnc2)c2ccc(Cl)cc2Cl)cc1 (stereo not drawn), the MIC80 was 32 µg/mL (≈ 62 µM) (Pichia kudriavzevii; microbial growth, broth dilution).
The IC50 of CC1=C(Cn2cc(CN3CCN(C(=O)OC(C)(C)C)CC3)nn2)C(=O)c2ccccc2C1=O is reported as 1500 nM (Schistosoma mansoni; parasite growth; 72 h, larva).
C=CC(=O)ON=C1C=CC(=C(C#N)c2ccccc2)C=C1 has an MIC of 16 µg/mL (≈ 57.9 µM) (Pichia kudriavzevii; microbial growth, broth dilution; ATCC14243; 48 h).
COc1ccc(NC(=O)c2ccc(COC(Cn3ccnc3)c3ccc(Cl)cc3Cl)cc2)cc1 (stereo not drawn) has an MIC80 of 0.125 µg/mL (≈ 0.252 µM) (Pichia kudriavzevii; microbial growth, broth dilution).
CC1=C(Cn2cc(CO)nn2)C(=O)c2ccccc2C1=O gave an IC50 of 1050 nM (Schistosoma mansoni; parasite growth; 72 h, larva).
The MIC of N#CC(=C1C=CC(=NOC(=O)OCc2ccccc2)C=C1)c1ccccc1 is reported as 128 µg/mL (≈ 359 µM) (Pichia kudriavzevii; microbial growth, broth dilution; ATCC14243; 48 h).
CCn1c(=O)c(-c2cc[nH]n2)cc2c(C)nc(N)nc21 gave an IC50 of 158 nM (Enterovirus A; viral replication, inhibitor, qPCR; RD, EV71).
The IC50 of CC1=C(Cn2cncn2)C(=O)c2ccccc2C1=O is reported as 900 nM (Schistosoma mansoni; parasite growth; 72 h, larva).
Cc1ccc(NC(=O)c2ccc(COC(Cn3ccnc3)c3ccc(Cl)cc3Cl)cc2)cc1 (stereo not drawn) gave an MIC80 of 0.125 µg/mL (≈ 0.26 µM) (Pichia kudriavzevii; microbial growth, broth dilution).
